pIC50: −log10 of the molar value. ≈ marks a conversion by molar mass, not a printed value. Calls of active or inactive are those of the source. The rule behind the calls is not given here.
Columns and labels:
[1] = Prodrug conversion in cell culture media assessed as half life; type: physicochemical
[2] = Cytotoxicity against human EU1 cells assessed as reduction in cell viability by WST8 assay; type: functional, cell-based; conditions: EU-1
In short: (§1)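 WST-8 viability read-out in HeLa cells and in an in-house established wild-type p53 leukemia line (EU-1). IC50 derived from the concentration–response data.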

[3] = Aqueous solubility of compound in PBS buffer at pH 7.4 by HPLC analysis; type: physicochemical
[4] = Prodrug conversion assessed as porcine pancreas Kallikrein-mediated compound hydrolysis by measuring half life by HPLC analysis; type: ADME, Sus scrofa; conditions: pig
In short: (§2)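 Amino-acid ester prodrugs incubated with the hydrolytic enzyme in PBS, pH 7.4, at 37 °C. Release of parent anthraquinone monitored by HPLC, and half-life derived.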

[5] = system: HeLa; assay: Cytotoxicity against human HeLa cells assessed as reduction in cell viability by WST8 assay; type: functional, cell-based; in short: as §1
[6] = Prodrug conversion in PBS buffer assessed as half life at pH 7.4 and 37 degC by HPLC analysis; type: physicochemical
[7] = Prodrug conversion assessed as porcine liver Esterase-mediated compound hydrolysis by measuring half life by HPLC analysis; type: ADME, Sus scrofa; conditions: pig, isolated protein; in short: as §2
[8] = target: E3 ubiquitin-protein ligase Mdm2 (Homo sapiens) (UniProt Q00987); assay: Induction of MDM2 degradation in human EU1 cells assessed as upregulation of p53 protein expression at 1 uM by Western blot analysis; type: cell-based; conditions: TDE = time-dependent effect
Sequence of E3 ubiquitin-protein ligase Mdm2 (Homo sapiens) (Q00987 whole entry, looked up): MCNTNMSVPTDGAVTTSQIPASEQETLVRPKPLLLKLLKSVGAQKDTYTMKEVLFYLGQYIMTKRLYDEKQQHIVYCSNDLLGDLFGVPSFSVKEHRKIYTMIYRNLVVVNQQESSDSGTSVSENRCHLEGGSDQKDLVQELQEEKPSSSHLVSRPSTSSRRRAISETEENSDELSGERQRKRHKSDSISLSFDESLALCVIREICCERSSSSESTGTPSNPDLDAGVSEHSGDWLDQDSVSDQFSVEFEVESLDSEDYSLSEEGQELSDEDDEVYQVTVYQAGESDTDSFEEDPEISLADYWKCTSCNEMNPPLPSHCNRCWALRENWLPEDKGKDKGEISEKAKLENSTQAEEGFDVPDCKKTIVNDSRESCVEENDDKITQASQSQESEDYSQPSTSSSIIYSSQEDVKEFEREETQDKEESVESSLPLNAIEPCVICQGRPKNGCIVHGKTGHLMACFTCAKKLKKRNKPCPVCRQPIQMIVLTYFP
In short: (§3)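 EU-1 is an in-house established leukemia line carrying wild-type p53. Cells were exposed across a series of concentrations and incubation times, then lysed. MDM2 and p53 protein levels were read by Western blot.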

[9] = target: E3 ubiquitin-protein ligase Mdm2 (Homo sapiens) (UniProt Q00987); assay: Induction of MDM2 degradation in human EU1 cells assessed as downregulation of MDM2 protein expression at 0.8 uM incubated for 15 hrs by Western blot analysis; type: cell-based; in short: as §3
[10] = target: E3 ubiquitin-protein ligase Mdm2 (Homo sapiens) (UniProt Q00987); assay: Induction of MDM2 degradation in human EU1 cells assessed as downregulation of MDM2 protein expression incubated for 15 hrs by Western blot analysis; type: cell-based; in short: as §3
[11] = target: E3 ubiquitin-protein ligase Mdm2 (Homo sapiens) (UniProt Q00987); assay: Induction of MDM2 degradation in human EU1 cells assessed as upregulation of p53 protein expression at 1 uM incubated for 4 to 8 hrs by Western blot analysis; type: cell-based; in short: as §3
[12] = target: E3 ubiquitin-protein ligase Mdm2 (Homo sapiens) (UniProt Q00987); assay: Induction of MDM2 degradation in human EU1 cells assessed as upregulation of p53 protein expression incubated for 15 hrs by Western blot analysis; type: cell-based; in short: as §3
[13] = target: E3 ubiquitin-protein ligase Mdm2 (Homo sapiens) (UniProt Q00987); assay: Induction of MDM2 degradation in human EU1 cells assessed as downregulation of MDM2 protein expression at 1 uM by Western blot analysis; type: cell-based; conditions: TDE = time-dependent effect; in short: as §3
[14] = target: E3 ubiquitin-protein ligase Mdm2 (Homo sapiens) (UniProt Q00987); assay: Induction of MDM2 degradation in human EU1 cells assessed as upregulation of p53 protein expression at 0.8 uM incubated for 15 hrs by Western blot analysis; type: cell-based; in short: as §3
[15] = target: E3 ubiquitin-protein ligase Mdm2 (Homo sapiens) (UniProt Q00987); assay: Induction of MDM2 degradation in human EU1 cells assessed as downregulation of MDM2 protein expression at 1 uM incubated for 4 to 16 hrs by Western blot analysis; type: cell-based; in short: as §3
[16] = Prodrug conversion in none-denaturated human EU1 cell lysates assessed as N-[4,5-bis(2-hydroxyethoxy)-9,10-dioxo-2-anthryl]-2-chloro-acetamide release measured within 15 mins by HPLC analysis; type: ADME, subcellular, Lysate; conditions: 0.25 h
In short: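 Prodrug incubated with non-denatured lysate of EU-1 cells, an in-house wild-type p53 leukemia line, to assess activation by cellular components. Read-out was cleavage of the amino acid ester bond releasing the parent anthraquinone, followed over time.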

[17] = PBS buffer, read-out: solubility

| SMILES | t1/2 [1] | pIC50 [2] | solubility [3, 17] | t1/2 [4] | pIC50 [5] | t1/2 [6] | t1/2 [7] | solubility ([3]; buffer) | Activity [8] | Activity [9] | Activity [10] | Activity [11] | Activity [12] | Activity [13] | Activity [14] | Activity [15] | Drug metabolism [16] |
| --- | --- | --- | --- | --- | --- | --- | --- | --- | --- | --- | --- | --- | --- | --- | --- | --- | --- |
| Cl.NCC(=O)OCCOc1cccc2c1C(=O)c1c(OCCOC(=O)CN)cc(NC(=O)CCl)cc1C2=O | 19.3 min | 5.96 | > 100 mg/mL | 35.9 min | 5.44 | 31.5 min | 10.1 min | – | – | – | – | – | – | – | – | – | – |
| Cl.NCCCC[C@H](N)C(=O)OCCOc1cccc2c1C(=O)c1c(OCCOC(=O)[C@@H](N)CCCCN)cc(NC(=O)CCl)cc1C2=O | – | 5.89 | > 100 mg/mL | 2.4 min | 4.97 | 140.8 min | 44.2 min | – | – | – | – | – | – | – | – | – | – |
| CSCC[C@H](N)C(=O)OCCOc1cccc2c1C(=O)c1c(OCCOC(=O)[C@@H](N)CCSC)cc(NC(=O)CCl)cc1C2=O.Cl | – | 5.91 | > 100 mg/mL | 12 min | 5.15 | 44.8 min | 3.7 min | – | – | – | – | – | – | – | – | – | – |
| Cl.N[C@@H](Cc1ccccc1)C(=O)OCCOc1cccc2c1C(=O)c1c(OCCOC(=O)[C@@H](N)Cc3ccccc3)cc(NC(=O)CCl)cc1C2=O | – | 5.91 | – | 6.5 min | 5.25 | 73.7 min | 1 min | 703 mg/mL | – | – | – | – | – | – | – | – | – |
| CC(C)C[C@H](N)C(=O)OCCOc1cccc2c1C(=O)c1c(OCCOC(=O)[C@@H](N)CC(C)C)cc(NC(=O)CCl)cc1C2=O.Cl | – | 5.93 | > 100 mg/mL | 39.6 min | 5.55 | 127.7 min | 2.5 min | – | – | – | – | – | – | – | – | – | – |
| Cl.N[C@@H](CCC(=O)O)C(=O)OCCOc1cccc2c1C(=O)c1c(OCCOC(=O)[C@@H](N)CCC(=O)O)cc(NC(=O)CCl)cc1C2=O | 156.1 min | 5.49 | > 100 mg/mL | 110 min | 5.04 | 268.6 min | 117.9 min | – | – | – | – | – | – | – | – | – | – |
| C[C@H](N)C(=O)OCCOc1cccc2c1C(=O)c1c(OCCOC(=O)[C@H](C)N)cc(NC(=O)CCl)cc1C2=O.Cl | – | 5.78 | > 100 mg/mL | 24.7 min | 5.09 | 100.9 min | 6.2 min | – | – | – | – | – | – | – | – | – | – |
| O=C(CCl)Nc1cc(OCCO)c2c(c1)C(=O)c1cccc(OCCO)c1C2=O | – | 6.05 | – | – | 5.42 | – | – | 0.06 mg/mL (≈ 143 µM) | Tde | Active | Dose-dependent effect | Active | Dose-dependent effect | Tde | Active | Active | – |
| CC(C)[C@H](N)C(=O)OCCOc1cccc2c1C(=O)c1c(OCCOC(=O)[C@@H](N)C(C)C)cc(NC(=O)CCl)cc1C2=O.Cl | – | 5.97 | > 100 mg/mL | 126.3 min | 5.38 | 147.7 min | 25.3 min | – | – | – | – | – | – | – | – | – | Metabolite_Detected |
| CC[C@H](C)[C@H](N)C(=O)OCCOc1cccc2c1C(=O)c1c(OCCOC(=O)[C@@H](N)[C@@H](C)CC)cc(NC(=O)CCl)cc1C2=O.Cl | – | 5.94 | > 100 mg/mL | 48.4 min | 5.24 | 154.5 min | 24.3 min | – | – | – | – | – | – | – | – | – | – |
| Cl.N=C(N)NCCC[C@H](N)C(=O)OCCOc1cccc2c1C(=O)c1c(OCCOC(=O)[C@@H](N)CCCNC(=N)N)cc(NC(=O)CCl)cc1C2=O | – | 5.68 | > 100 mg/mL | 0.2 min | 4.89 | 187.1 min | 63 min | – | – | – | – | – | – | – | – | – | – |
| Cl.N[C@@H](Cc1ccc(O)cc1)C(=O)OCCOc1cccc2c1C(=O)c1c(OCCOC(=O)[C@@H](N)Cc3ccc(O)cc3)cc(NC(=O)CCl)cc1C2=O | – | 5.90 | > 100 mg/mL | 6.5 min | 5.27 | 70.6 min | 1.7 min | – | – | – | – | – | – | – | – | – | – |
| Cl.NC(=O)CC[C@H](N)C(=O)OCCOc1cccc2c1C(=O)c1c(OCCOC(=O)[C@@H](N)CCC(N)=O)cc(NC(=O)CCl)cc1C2=O | – | 5.84 | > 100 mg/mL | 66.9 min | 4.91 | 137.1 min | 73 min | – | – | – | – | – | – | – | – | – | – |
| O=C(CCl)Nc1cc(O)c2c(c1)C(=O)c1cccc(O)c1C2=O | – | – | – | – | – | – | – | 0.0085 mg/mL (≈ 25.6 µM) | – | – | – | – | – | – | – | – | – |

Reference: ChEMBL document CHEMBL4602615, “Upregulation of p53 through induction of MDM2 degradation: Amino acid prodrugs of anthraquinone analogs” (Bioorg Med Chem Lett, 2020)
